The values that follow come from ChEMBL document CHEMBL2034830, “Pyrazole[3,4-e][1,4]thiazepin-7-one derivatives as a novel class of Farnesoid X Receptor (FXR) agonists” (Bioorg Med Chem, 2012).

In assay [1] the target is T1, Bile acid receptor (Homo sapiens) (UniProt Q96RI1).
T1 sequence (whole entry): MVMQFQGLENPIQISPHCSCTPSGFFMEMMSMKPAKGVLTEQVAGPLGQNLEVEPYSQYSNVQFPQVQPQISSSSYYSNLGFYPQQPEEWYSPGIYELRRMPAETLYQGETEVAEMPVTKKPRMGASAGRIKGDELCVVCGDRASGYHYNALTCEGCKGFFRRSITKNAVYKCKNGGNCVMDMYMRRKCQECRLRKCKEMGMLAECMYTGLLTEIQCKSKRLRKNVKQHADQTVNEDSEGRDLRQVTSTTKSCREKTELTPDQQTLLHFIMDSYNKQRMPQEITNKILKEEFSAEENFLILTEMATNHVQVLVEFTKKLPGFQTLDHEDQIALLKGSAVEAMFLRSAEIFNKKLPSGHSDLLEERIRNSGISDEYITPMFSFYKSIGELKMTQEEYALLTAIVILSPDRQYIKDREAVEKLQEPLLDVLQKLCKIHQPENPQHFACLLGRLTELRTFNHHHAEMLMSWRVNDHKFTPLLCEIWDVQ
The assay can be described thus: Induction of FXR-mediated upregulation of Ostbeta gene in human HepG2 cells after 18 hrs by qRT-PCR analysis relative to obeticholic acid. The format is cell-based. A digest of the protocol: (§1)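 HepG2 cells were stimulated for 18 h with increasing compound concentrations. Total RNA was random reverse-transcribed, and 10 ng template was run in SYBR Green real-time PCR with 0.3 μM of each primer. Cycling was 95 °C 3 min, then 45 cycles of 95 °C 10 s and 60 °C 30 s, in triplicate. Expression is given as ΔCT against an endogenous control, and relative expression as ΔΔCT.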
(Quantitative PCR measures a nucleic acid by following its amplification.)

For assay [2], the target named is T1, Bile acid receptor (Homo sapiens). Briefly: Induction of FXR-mediated down-regulation of Cyp7alpha1 gene in human HepG2 cells after 18 hrs by qRT-PCR analysis. The format is cell-based. A digest of the protocol:
as §1

Assay [3] shares this target. The assay can be described thus: Induction of FXR-mediated upregulation of Bsep gene in human HepG2 cells after 18 hrs by qRT-PCR analysis. The assay is classed as cell-based. A digest of the protocol: as §1
The target of another assay is T2, Bile acid receptor (Homo sapiens, UniProt Q96RI1).
T2 sequence (Q96RI1 whole entry): T1 sequence (whole entry)
The assay can be described thus: Agonist activity at human GST-tagged FXR ligand binding domain assessed as recruitment of Src-1 peptide […] by AlphaScreen assay. (Alpha assays give light when donor and acceptor beads are brought close together.)

Assay [4] deals with T1, Bile acid receptor (Homo sapiens). Briefly: Agonist activity at human GST-tagged FXR ligand binding domain assessed as recruitment of Src-1 peptide […] by AlphaScreen assay relative to 10 uM of CDCA.

Active and inactive are the calls of the source. The calls are words filed in the database; no cut-off is given here.

As a reminder, the EC50 is the concentration needed to bring the measured effect to its halfway point. For the compound `COc1ccccc1Oc1ccc([C@H]2S[C@@H](C)C(=O)Nc3c2c(C)nn3-c2ccccc2C)cc1` (racemic), the result in assay [1] was Active. The Activity result in assay [2] is “Dose-dependent effect”. In assay [3], the result was inactive. Moreover, the EC50 at Bile acid receptor (read-out: EC50) is 1700 nM. For the same compound, in assay [4], the Efficacy stood at 240%.

For the compound `Cc1ccccc1-n1nc(C)c2c1NC(=O)[C@H](C)S[C@@H]2c1ccc(-c2ccc(C(=O)O)cc2)cc1` (racemic), on Bile acid receptor, the EC50 result is given as “Not Active”.

For the compound `COc1ccccc1-c1ccc([C@H]2S[C@@H](C)C(=O)Nc3c2c(C)nn3-c2ccccc2C)cc1` (racemic), on Bile acid receptor (read-out: EC50), the EC50 turned out to be 1100 nM. In addition, the Efficacy in assay [4] worked out at 50%.

Consider `Cc1ccccc1-n1nc(C)c2c1NC(=O)[C@H](C)S[C@@H]2c1ccc(Oc2ccccc2)cc1` (racemic), for which, at Bile acid receptor (read-out: EC50), the EC50 was 1300 nM. For the same compound, in assay [4], the Efficacy came to 118%.

On to `Cc1cccc(-n2nc(C)c3c2NC(=O)[C@H](C)S[C@@H]3c2ccc(Oc3ccccc3)cc2)c1` (racemic), for which the EC50 on Bile acid receptor (read-out: EC50) was found to be 2400 nM. Also, in assay [4], the Efficacy was 22%.

Regarding `Cc1nn(-c2ccccc2Cl)c2c1C(c1ccc(Oc3ccccc3)cc1)SC(C)C(=O)N2` (mixture of isomers), the EC50 at Bile acid receptor (read-out: EC50) stood at 2700 nM. Besides, the Efficacy in assay [4] stood at 57%.

For the compound `Cc1ccccc1-n1nc(C)c2c1NC(=O)[C@H](C)S[C@@H]2c1ccc(-c2ccsc2)cc1` (racemic), the EC50 at Bile acid receptor (read-out: EC50) turned out to be 1400 nM. In assay [4], the Efficacy worked out at 68%.

For `Cc1ccccc1-n1nc(C)c2c1NC(=O)[C@H](C)S[C@@H]2c1ccc(Oc2cccc(C(=O)O)c2)cc1` (racemic), at Bile acid receptor, the EC50 result is recorded as “Not Active”.

Consider `COc1ccccc1-n1nc(C)c2c1NC(=O)[C@H](C)S[C@@H]2c1ccc(Oc2ccccc2)cc1` (racemic), for which, at Bile acid receptor (read-out: EC50), the EC50 was found to be 3300 nM. The Efficacy in assay [4] is 37%.

In the case of `CCCc1ccccc1-n1nc(C)c2c1NC(=O)[C@H](C)S[C@@H]2c1ccc(Oc2ccccc2)cc1` (racemic), in assay [1], the outcome was Active. Also, the Activity result in assay [2] was “Dose-dependent effect”. For the same compound, the outcome in assay [3] was inactive. In addition, the EC50 at Bile acid receptor (read-out: EC50) is 1100 nM. The Efficacy in assay [4] stood at 240%.

With `COc1cccc(Oc2ccc([C@H]3S[C@@H](C)C(=O)Nc4c3c(C)nn4-c3ccccc3C)cc2)c1` (racemic), the EC50 at Bile acid receptor (read-out: EC50) came out at 1700 nM. Besides, in assay [4], the Efficacy amounted to 120%.

As for `CCc1ccccc1-n1nc(C)c2c1NC(=O)[C@H](C)S[C@@H]2c1ccc(Oc2ccccc2)cc1` (racemic), the result in assay [1] was Active. For the same compound, the Activity result in assay [2] and in assay [3] was “Dose-dependent effect” in each case. The EC50 at Bile acid receptor (read-out: EC50) came to 1100 nM. Besides, the Efficacy in assay [4] stood at 190%.

Turning to `COc1cccc(-c2ccc([C@H]3S[C@@H](C)C(=O)Nc4c3c(C)nn4-c3ccccc3C)cc2)c1` (racemic), on Bile acid receptor (read-out: EC50), the EC50 amounted to 1800 nM. Besides, the Efficacy in assay [4] was 41%.

Consider `Cc1ccccc1-n1nc(C)c2c1NC(=O)[C@H](C)S[C@@H]2c1ccc(Oc2ccccc2C(=O)O)cc1` (racemic), for which the EC50 entry at Bile acid receptor is “Not Active”.

In the case of `Cc1ccccc1-n1nc(C)c2c1NC(=O)[C@H](C)S[C@@H]2c1ccc(-c2cccc(C(=O)O)c2)cc1` (racemic), the EC50 entry at Bile acid receptor is “Not Active”.

For the compound `Cc1nn(-c2ccccc2C(C)C)c2c1[C@@H](c1ccc(Oc3ccccc3)cc1)S[C@@H](C)C(=O)N2` (racemic), the EC50 on Bile acid receptor (read-out: EC50) amounted to 1900 nM. For the same compound, the Efficacy in assay [4] was determined as 174%.

Turning to `Cc1ccccc1-n1nc(C)c2c1NC(=O)[C@H](C)S[C@@H]2c1ccc(-c2cc3ccccc3o2)cc1` (racemic), the EC50 on Bile acid receptor (read-out: EC50) was determined as 1500 nM. Besides, the Efficacy in assay [4] was found to be 17%.

Take `Cc1ccccc1-n1nc(C)c2c1NC(=O)[C@H](C)S[C@@H]2c1ccc(Oc2ccc(C(=O)O)cc2)cc1` (racemic): on Bile acid receptor, the EC50 entry is “Not Active”.

As to `Cc1ccccc1-n1nc(C)c2c1NC(=O)[C@H](C)S[C@@H]2c1ccc(-c2ccco2)cc1` (racemic), on Bile acid receptor (read-out: EC50), the EC50 was determined as 3600 nM. The Efficacy in assay [4] amounted to 32%.

With `Cc1ccccc1-n1nc(C)c2c1NC(=O)[C@H](C)S[C@@H]2c1ccc(-c2ccoc2)cc1` (racemic), on Bile acid receptor (read-out: EC50), the half-maximal effective concentration (EC50) was 3500 nM. The Efficacy in assay [4] was found to be 40%.

`COC(=O)c1ccc(-c2ccc([C@H]3S[C@@H](C)C(=O)Nc4c3c(C)nn4-c3ccccc3C)cc2)cc1` (racemic): the EC50 entry on Bile acid receptor is recorded as “Not Active”.

For `COc1cc([C@H]2S[C@@H](C)C(=O)Nc3c2c(C)nn3-c2ccccc2C)ccc1Oc1ccccc1` (racemic), at Bile acid receptor (read-out: EC50), the EC50 amounted to 1900 nM. For the same compound, the Efficacy in assay [4] was 130%.

Turning to `Cc1nn(-c2ccccc2C(F)(F)F)c2c1C(c1ccc(Oc3ccccc3)cc1)SC(C)C(=O)N2` (racemic), the EC50 on Bile acid receptor (read-out: EC50) came to 2000 nM. Further, the Efficacy in assay [4] amounted to 50%.

Regarding `CCOc1cccc(-c2ccc([C@H]3S[C@@H](C)C(=O)Nc4c3c(C)nn4-c3ccccc3C)cc2)c1` (racemic), the EC50 on Bile acid receptor (read-out: EC50) was determined as 3500 nM. In assay [4], the Efficacy was found to be 13%.

Turning to `Cc1ccccc1-n1nc(C)c2c1NC(=O)[C@H](C)S[C@@H]2c1ccc(OCc2ccccc2)cc1` (racemic), the EC50 entry at Bile acid receptor is “Not Active”.

In the case of `Cc1nn(-c2ccccc2F)c2c1C(c1ccc(Oc3ccccc3)cc1)SC(C)C(=O)N2` (mixture of isomers), at Bile acid receptor (read-out: EC50), the EC50 came out at 3900 nM. Besides, in assay [4], the Efficacy was found to be 72%.

With `Cc1ccccc1-n1nc(C)c2c1NC(=O)[C@H](C)S[C@@H]2c1ccc(-c2ccccc2)cc1` (racemic), on Bile acid receptor (read-out: EC50), the EC50 was 990 nM. The Efficacy in assay [4] is 24%.

Consider `COc1ccc(C2SC(C)C(=O)Nc3c2c(C)nn3-c2ccccc2C)c(OC)c1` (configuration not stated), for which the EC50 on Bile acid receptor (read-out: EC50) was 10500 nM. Besides, in assay [4], the Efficacy amounted to 63%.

In the case of `COc1ccc(Oc2ccc([C@H]3S[C@@H](C)C(=O)Nc4c3c(C)nn4-c3ccccc3C)cc2)cc1` (racemic), the EC50 on Bile acid receptor (read-out: EC50) is 2200 nM. Also, the Efficacy in assay [4] is 70%.

Consider `Cc1nn(-c2ccccc2I)c2c1C(c1ccc(Oc3ccccc3)cc1)SC(C)C(=O)N2` (racemic), for which the EC50 on Bile acid receptor (read-out: EC50) was found to be 1300 nM. Besides, the Efficacy in assay [4] was 130%.

In the case of `Cc1ccccc1-n1nc(C)c2c1NC(=O)[C@H](C)S[C@@H]2c1ccc(/C=C/c2ccccc2)cc1` (racemic), the EC50 entry on Bile acid receptor was “Not Active”.

Take `Cc1ccc(-n2nc(C)c3c2NC(=O)[C@H](C)S[C@@H]3c2ccc(Oc3ccccc3)cc2)cc1` (racemic): the EC50 on Bile acid receptor (read-out: EC50) was determined as 3400 nM. Besides, the Efficacy in assay [4] was 11%.

With `Cc1ccccc1-n1nc(C)c2c1NC(=O)[C@H](C)S[C@@H]2c1ccc(-c2cccs2)cc1` (racemic), the EC50 on Bile acid receptor (read-out: EC50) worked out at 2600 nM. The Efficacy in assay [4] was 85%.

Take `COc1ccc(-c2ccc([C@H]3S[C@@H](C)C(=O)Nc4c3c(C)nn4-c3ccccc3C)cc2)cc1` (racemic): the EC50 at Bile acid receptor (read-out: EC50) is 1200 nM. In addition, in assay [4], the Efficacy stood at 38%.

For the compound `Cc1nn(-c2ccccc2Br)c2c1C(c1ccc(Oc3ccccc3)cc1)SC(C)C(=O)N2` (mixture of isomers), at Bile acid receptor (read-out: EC50), the EC50 turned out to be 1800 nM. Also, in assay [4], the Efficacy was 84%.

With `COC(=O)c1cccc(-c2ccc([C@H]3S[C@@H](C)C(=O)Nc4c3c(C)nn4-c3ccccc3C)cc2)c1` (racemic), the EC50 result on Bile acid receptor is “Not Active”.
